Test results reported in ChEMBL document CHEMBL2062365, “Suppressive effects of coumarins from Mammea siamensis on inducible nitric oxide synthase expression in RAW264.7 cells” (Bioorg Med Chem, 2012).
pIC50: −log10 of the molar value.

Experiments:
RAW264.7 [1] = experiment: Antiinflammatory activity in mouse RAW264.7 cells assessed as inhibition of LPS-induced NO production at 30 uM relative to control; assay type: functional
How it was run: (§1)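 RAW264.7 cells (DMEM, 10% FBS, 37 °C, 5% CO2) seeded at 2.5 × 10^5 cells/well. After 6 h, nonadherent cells were washed off. Adherent cells were exposed to test compound for 10 min, then to LPS (E. coli 055:B5, final 10 µg/mL) for 18 h. Supernatant nitrite was measured by Griess reaction. Inhibition % = (A−B)/(A−C)×100, with C as the no-LPS control. IC50 was read graphically; N = 4, mean ± SEM. CAPE was the reference.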

RAW264.7 [2] = experiment: Antiinflammatory activity in mouse RAW264.7 cells assessed as inhibition of LPS-induced NO production relative to control; assay type: functional, cell-based; how it was run: as §1

pIC50 (RAW264.7 [2]): 4.77
Compound: Oc1c2ccccc2c2c3c(cccc13)N=N2 [SP-600125]
inhibition at 30 µM (RAW264.7 [1]): 74.6%
